Source: paper PMC3068526 (Science (New York, N.Y.), 2010)

Tests used:
GOAT = target: T1, GOAT (Homo sapiens, UniProt Q96T53); type: cell-based
T1 sequence (Q96T53 1-435): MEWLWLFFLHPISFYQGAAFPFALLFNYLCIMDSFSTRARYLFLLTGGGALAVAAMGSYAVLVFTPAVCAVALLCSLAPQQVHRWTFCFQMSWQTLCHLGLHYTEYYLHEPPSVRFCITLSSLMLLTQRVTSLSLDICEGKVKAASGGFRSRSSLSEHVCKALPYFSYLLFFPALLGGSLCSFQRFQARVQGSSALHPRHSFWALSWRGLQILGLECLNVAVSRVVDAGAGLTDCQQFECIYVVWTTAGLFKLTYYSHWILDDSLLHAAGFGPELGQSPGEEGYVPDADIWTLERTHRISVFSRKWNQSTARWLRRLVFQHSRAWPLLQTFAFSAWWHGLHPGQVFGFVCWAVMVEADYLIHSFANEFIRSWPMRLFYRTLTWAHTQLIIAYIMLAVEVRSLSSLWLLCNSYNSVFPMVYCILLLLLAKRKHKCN
How it was run: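 HeLa and HEK cells stably expressing GOAT and preproghrelin were grown in octanoic acid-supplemented medium. Acyl and desacyl ghrelin were measured after test compound exposure, either as a time course at 6 μM in HeLa cells or as a dose-response after 24 h incubation. IC50 was derived from the acyl ghrelin reduction.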

[1] = system: recombinant microsomal GOAT; experiment: in vitro acyltransferase inhibition assay; type: biochemical; conditions: 100 nM compound, within 5 min (5 min reaction), radioactive assay
[2] = system: recombinant solubilized or microsomal GOAT; experiment: UV crosslinking of biotin-tagged benzoyl-phenylalanine analogs to GOAT; type: binding; conditions: competitor at 100 μM
How it was run: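 Solubilized GOAT was UV-crosslinked with biotin-tagged benzophenylalanine-containing probe analogs (L5BP, F4BP) at 5 μM, with or without 100 μM unlabelled test compound as competitor. Cross-linked GOAT was detected on immunoblots with streptavidin, and loading was checked with anti-FLAG.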

p300 HAT = experiment: in vitro inhibition of acetyl-CoA utilizing enzyme p300 HAT; type: biochemical; conditions: at 10 μM
PCAF HAT = experiment: in vitro inhibition of acetyl-CoA utilizing enzyme PCAF HAT; type: biochemical; conditions: at 10 μM
[3] = system: serotonin N-acetyltransferase; experiment: in vitro inhibition of serotonin N-acetyltransferase; type: biochemical; conditions: at 10 μM
cell viability = experiment: cell viability; type: cell-based; conditions: in the concentration range studied
GHSR-1a receptor = GHSR-1a receptor antagonism; type: cell-based
[4] = system: wild type (wt) C57BL6 animals; experiment: serum acyl and desacyl ghrelin levels in mice after intraperitoneal dosing; type: in vivo, mouse; conditions: 11 μmol/kg (40 mg/kg) intraperitoneal, wt C57BL6 mice on MCT diet
How it was run: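 Wild-type C57BL6 mice on a medium-chain triglyceride diet were given a single IP dose of test compound at 11 μmol/kg (40 mg/kg), or the D4-Tat control or vehicle (n = 5). Serum acyl and desacyl ghrelin and percent acyl ghrelin were measured at 6, 12 and 24 h. Standard errors are reported.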

wt C57BL6 mice = experiment: body weight and QMR fat/lean mass in wt mice on MCT diet, one month treatment; type: in vivo, mouse; conditions: 11 μmol/kg IP every 24 h
How it was run: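 Wild-type C57BL6 mice on a medium-chain triglyceride diet received test compound at 11 μmol/kg IP every 24 h for one month (n = 5) or vehicle (n = 6). Body mass was recorded daily, and fat and lean mass were determined by quantitative magnetic resonance. Standard errors are reported.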

wt mice [5] = experiment: blood chemistries and blood cell counts after one month of treatment; type: in vivo, mouse
[6] = system: ghrelin knockout C57BL6 mice; experiment: body weight and adiposity in ghrelin knockout mice; type: in vivo, mouse
wt mice [7] = experiment: weight gain in wt mice fed a high fat diet; type: in vivo, mouse
human islet cells = experiment: insulin response of human islet cells to a glucose challenge; type: cell-based; conditions: human islet cells pre-treated with compound
ghrelin knockout animals = experiment: intraperitoneal glucose challenge in ghrelin knockout animals; type: in vivo, mouse; conditions: compared to vehicle or to wt animals analyzed in parallel
UCP2 mRNA = experiment: QRT-PCR of islets and gastric fundus isolated from treated mice; type: in vivo, mouse
[8] = ghrelin knockout mice on MCT diet, 11 μmol/kg, 1 mo

Structure (SMILES): CCCCCCC(SCCNC(=O)CCNC(=O)[C@H](O)C(C)(C)COP(=O)(O)OP(=O)(O)OC[C@H]1O[C@@H](n2cnc3c(N)ncnc32)[C@H](O)[C@@H]1OP(=O)(O)O)C(=O)NC[C@H](NC(=O)[C@H](CO)NC(=O)CN)C(=O)N[C@@H](Cc1ccccc1)C(=O)N[C@@H](CC(C)C)C(=O)N[C@@H](CO)C(=O)N1CCC[C@H]1C(=O)N[C@@H](CCC(=O)O)C(=O)N[C@@H](Cc1c[nH]cn1)C(=O)N[C@@H](CCC(N)=O)C(=O)NCCCCCC(=O)N[C@@H](Cc1ccc(O)cc1)C(=O)NCC(=O)N[C@@H](CCCNC(=N)N)C(=O)N[C@@H](CCCCN)C(=O)N[C@@H](CCCCN)C(=O)N[C@@H](CCCNC(=N)N)C(=O)N[C@@H](CCCNC(=N)N)C(=O)N[C@@H](CCC(N)=O)C(=O)N[C@@H](CCCNC(=N)N)C(=O)N[C@@H](CCCNC(=N)N)C(=O)N[C@@H](CCCNC(=N)N)C(N)=O (stereo partly shown) [GO-CoA-Tat]
- inhibition of production of desacyl ghrelin (GOAT; GOAT/preproghrelin stably expressing HeLa and HEK cells): not desacyl ghrelin
- exposure time needed for maximal inhibition of acyl ghrelin (GOAT; preproghrelin/GOAT-transfected HeLa and HEK cells, 6 μM in HeLa time course): 24 h
- GOAT inhibition [1]: Virtually complete GOAT inhibition
- blocking of cross-linking of F4BP/L5BP analogs to GOAT (competitor) [2]: can be blocked by GO-CoA-Tat
- inhibition of p300 HAT (p300 HAT): less than 15%
- inhibition of PCAF HAT (PCAF HAT): less than 15%
- inhibition of serotonin N-acetyltransferase [3]: less than 15%
- toxicity to cell viability (cell viability): non-toxic
- antagonism of GHSR-1a receptor (GHSR-1a receptor): does not antagonize
- serum levels of desacyl ghrelin [4]: no significant effect
- time of maximum inhibition of serum acyl ghrelin after administration [4]: 6 h
- serum levels of acyl ghrelin ([4]; n = 5, 6, 12 and 24 h): decreased serum levels of acyl ghrelin
- weight gain (wt C57BL6 mice; n = 5 vs vehicle n = 6): prevented the significant weight gain
- fat mass (QMR) (wt C57BL6 mice; relative to controls): significantly lower fat mass
- lean mass (QMR) (wt C57BL6 mice; relative to controls): but not lean mass
- IGF-1 levels (wt mice [5]): lower IGF-1 levels
- blood glucose (wt mice [5]): lower blood glucose
- generalized toxicity by blood chemistries and blood cell counts (wt mice [5]): no evidence of liver, renal, pancreas, or bone marrow toxicities
- fat mass (QMR) [6, 8]: did not significantly alter
- lean mass (QMR) [6, 8]: did not significantly alter
- weight ([6]; ghrelin knockout mice on MCT diet, 11 μmol/kg, 1 mo, n = 5 vs vehicle n = 5): did not significantly alter
- weight gain of treated ghrelin knockout mice versus treated age-matched wt mice ([6]; separate long term study, one month of administration): gained more weight
- fat mass (wt mice [7]): relative reduction of fat mass
- food intake (wt mice [7]): no effect on food intake
- lean mass (wt mice [7]): without a change in lean mass
- weight gain (wt mice [7]): slowed weight gain
- insulin response to a glucose challenge (human islet cells): statistically significant increase in insulin response
- effect in glucose challenge (ghrelin knockout animals): did not have a significant effect
- effects on UCP2 mRNA in the gastric fundus (UCP2 mRNA; gastric fundus from mice treated 24 h prior to isolation, n = 3): non-statistically significant effects
- reduction in UCP2 mRNA in islets (UCP2 mRNA; islets isolated from mice treated 24 h prior to isolation, compared to D4-tat treated mice, n = 3): 20 fold
- levels of insulin, ghrelin, or GHSR mRNAs in islets (UCP2 mRNA; islets isolated from treated mice, compared to D4-tat treated mice): no change
